Results as given in ChEMBL document CHEMBL1139407, “Pyridyl and thiazolyl bisamide CSF-1R inhibitors for the treatment of cancer” (Bioorg Med Chem Lett, 2008).

Assays:
[1] = target: T1, Macrophage colony-stimulating factor 1 receptor (Homo sapiens, UniProt P07333); experiment: Inhibition of CSF1R assessed as residual enzyme activity at 1 uM
[2] = test system: Mus musculus; experiment: Inhibition of phosphorylated CSF1R level in 3T3/CSF1R mutant cells xenografted nude mouse at 50 mg/kg, po after 6 hrs by ELISA; assay type: functional
Outline: (§1)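 3T3 cells expressing constitutively active human mutant full-length CSF-1R (301–969) were implanted subcutaneously at 5 × 10⁶ cells in female nude mice and grown to tumors >250 mm³. After dosing, tumors were assayed for pCSF-1R by ELISA, and plasma was sampled for drug levels.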

[3] = target: Epidermal growth factor receptor (Homo sapiens) (UniProt P00533); experiment: Inhibition of EGFR assessed as residual enzyme activity at 1 uM
[4] = target: Serine/threonine-protein kinase pim-1 (Homo sapiens) (UniProt P11309); experiment: Inhibition of Pim-1 assessed as residual enzyme activity at 1 uM
[5] = target: Hepatocyte growth factor receptor (Homo sapiens) (UniProt P08581); experiment: Inhibition of Met assessed as residual enzyme activity at 1 uM
[6] = target: Mitogen-activated protein kinase 1 (Homo sapiens) (UniProt P28482); experiment: Inhibition of MAPK1 assessed as residual enzyme activity at 1 uM
[7] = target: T1, Macrophage colony-stimulating factor 1 receptor; experiment: Inhibition of CSF1R
[8] = target: Cyclin-dependent kinase 2 (Homo sapiens) (UniProt P24941); experiment: Inhibition of CDK2/cyclinA assessed as residual enzyme activity at 1 uM
[9] = target: Glycogen synthase kinase-3 beta (Homo sapiens) (UniProt P49841); experiment: Inhibition of GSK3-beta assessed as residual enzyme activity at 1 uM
[10] = target: Insulin-like growth factor 1 receptor (Homo sapiens) (UniProt P08069); experiment: Inhibition of IGF1-R assessed as residual enzyme activity at 1 uM
[11] = target: Tyrosine-protein kinase JAK2 (Homo sapiens) (UniProt O60674); experiment: Inhibition of JAK2 assessed as residual enzyme activity at 1 uM
[12] = Clearance in rat at 3 mg/kg, iv and 10 mg/kg, po; assay type: ADME, organism-based; conditions: in vivo
[13] = target: Mast/stem cell growth factor receptor Kit (Homo sapiens) (UniProt P10721); experiment: Inhibition of cKit assessed as residual enzyme activity at 1 uM
[14] = target: Angiopoietin-1 receptor (Homo sapiens) (UniProt Q02763); experiment: Inhibition of Tie2 assessed as residual enzyme activity at 1 uM
[15] = target: Receptor-type tyrosine-protein kinase FLT3 (Homo sapiens) (UniProt P36888); experiment: Inhibition of Flt3 assessed as residual enzyme activity at 1 uM
[16] = target: Tyrosine-protein kinase Fyn (Homo sapiens) (UniProt P06241); experiment: Inhibition of Fyn assessed as residual enzyme activity at 1 uM
[17] = target: RAF proto-oncogene serine/threonine-protein kinase (Homo sapiens) (UniProt P04049); experiment: Inhibition of cRaf assessed as residual enzyme activity at 1 uM
[18] = target: Tyrosine-protein kinase HCK (Homo sapiens) (UniProt P08631); experiment: Inhibition of Hck assessed as residual enzyme activity at 1 uM
[19] = Volume of distribution at steady state in rat at 3 mg/kg, iv and 10 mg/kg, po; assay type: ADME, organism-based; conditions: in vivo, read-out: Vdss
[20] = target: Fibroblast growth factor receptor 1 (Homo sapiens) (UniProt P11362); experiment: Inhibition of FGFR1 assessed as residual enzyme activity at 1 uM
[21] = target: Vascular endothelial growth factor receptor 2 (Homo sapiens) (UniProt P35968); experiment: Inhibition of KDR assessed as residual enzyme activity at 1 uM
[22] = target: Proto-oncogene tyrosine-protein kinase Src (Homo sapiens) (UniProt P12931); experiment: Inhibition of Src assessed as residual enzyme activity at 1 uM
[23] = target: Insulin receptor (Homo sapiens) (UniProt P06213); experiment: Inhibition of insulin receptor assessed as residual enzyme activity at 1 uM
[24] = Half life in rat at 3 mg/kg, iv and 10 mg/kg, po; assay type: ADME, organism-based; conditions: in vivo
[25] = Bioavailability in rat at 3 mg/kg, iv and 10 mg/kg, po; assay type: ADME, organism-based; conditions: in vivo
[26] = target: Inhibitor of nuclear factor kappa-B kinase subunit beta (Homo sapiens) (UniProt O14920); experiment: Inhibition of IKK-beta assessed as residual enzyme activity at 1 uM
[27] = target: Platelet-derived growth factor receptor beta (Homo sapiens) (UniProt P09619); experiment: Inhibition of PDGFRbeta assessed as residual enzyme activity at 1 uM
[28] = target: Ephrin type-A receptor 2 (Homo sapiens) (UniProt P29317); experiment: Inhibition of EphA2 assessed as residual enzyme activity at 1 uM
[29] = test system: Mus musculus; experiment: Inhibition of phosphorylated CSF1R level in 3T3/CSF1R mutant cells xenografted nude mouse at 50 mg/kg, po after 2 hrs by ELISA; assay type: functional; outline: as §1
[30] = test system: NIH3T3; experiment: Antiproliferative activity against mouse 3T3 cells expressing human CSF1R after 72 hrs by Celltiter assay; assay type: functional
Outline: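 3T3 cells engineered with human full-length CSF-1R, seeded in phenol red-free DMEM with 0.05% BSA and incubated overnight. Treated with DMEM containing 80 ng/ml M-CSF plus insulin, transferrin and selenium at multiple compound concentrations. […] Growth read by MTS-type CellTiter 96 Aqueous One after 72 h.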

T1 sequence (P07333 whole entry): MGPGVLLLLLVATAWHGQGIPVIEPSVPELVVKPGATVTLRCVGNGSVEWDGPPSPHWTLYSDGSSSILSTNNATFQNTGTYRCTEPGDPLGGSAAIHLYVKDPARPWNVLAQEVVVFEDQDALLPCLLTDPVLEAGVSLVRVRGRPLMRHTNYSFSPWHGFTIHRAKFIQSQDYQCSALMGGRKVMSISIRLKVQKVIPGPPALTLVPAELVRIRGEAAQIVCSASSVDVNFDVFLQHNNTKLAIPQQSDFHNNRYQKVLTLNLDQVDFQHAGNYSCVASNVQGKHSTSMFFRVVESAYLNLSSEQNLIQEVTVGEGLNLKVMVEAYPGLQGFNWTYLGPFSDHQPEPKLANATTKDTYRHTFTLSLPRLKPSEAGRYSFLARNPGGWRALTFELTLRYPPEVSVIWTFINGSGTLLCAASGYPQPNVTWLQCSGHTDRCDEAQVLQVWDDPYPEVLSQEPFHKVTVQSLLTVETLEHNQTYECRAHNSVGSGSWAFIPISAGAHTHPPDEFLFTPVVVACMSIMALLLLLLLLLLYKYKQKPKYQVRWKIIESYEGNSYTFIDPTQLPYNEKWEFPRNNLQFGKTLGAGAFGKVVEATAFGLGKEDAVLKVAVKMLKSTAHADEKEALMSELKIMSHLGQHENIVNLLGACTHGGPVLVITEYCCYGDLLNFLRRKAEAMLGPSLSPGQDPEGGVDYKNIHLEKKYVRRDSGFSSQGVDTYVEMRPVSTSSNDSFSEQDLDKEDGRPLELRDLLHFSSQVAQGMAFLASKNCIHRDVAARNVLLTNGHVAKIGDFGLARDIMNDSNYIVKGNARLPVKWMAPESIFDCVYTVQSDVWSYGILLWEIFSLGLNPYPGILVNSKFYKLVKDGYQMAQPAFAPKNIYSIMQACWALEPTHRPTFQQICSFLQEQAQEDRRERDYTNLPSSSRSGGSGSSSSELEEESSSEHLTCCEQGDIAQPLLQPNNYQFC
Tyrosine-protein kinase Fyn (Homo sapiens), sequence (P06241 2-537 limits assumed): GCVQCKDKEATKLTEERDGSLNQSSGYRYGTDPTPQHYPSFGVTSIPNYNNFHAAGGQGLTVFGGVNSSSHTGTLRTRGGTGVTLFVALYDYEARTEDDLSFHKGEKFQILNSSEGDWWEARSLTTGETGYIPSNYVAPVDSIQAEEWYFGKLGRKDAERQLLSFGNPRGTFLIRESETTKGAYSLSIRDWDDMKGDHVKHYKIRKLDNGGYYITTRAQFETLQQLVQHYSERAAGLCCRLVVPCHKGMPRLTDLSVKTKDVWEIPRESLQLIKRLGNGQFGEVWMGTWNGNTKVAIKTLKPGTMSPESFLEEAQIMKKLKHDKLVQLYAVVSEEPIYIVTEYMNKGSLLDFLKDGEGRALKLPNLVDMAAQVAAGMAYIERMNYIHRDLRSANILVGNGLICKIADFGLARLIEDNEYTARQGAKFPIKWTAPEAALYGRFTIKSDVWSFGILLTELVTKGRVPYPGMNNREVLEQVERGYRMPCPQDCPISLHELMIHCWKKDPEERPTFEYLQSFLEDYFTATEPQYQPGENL
Fibroblast growth factor receptor 1 (Homo sapiens), sequence (P11362 22-822 limits assumed): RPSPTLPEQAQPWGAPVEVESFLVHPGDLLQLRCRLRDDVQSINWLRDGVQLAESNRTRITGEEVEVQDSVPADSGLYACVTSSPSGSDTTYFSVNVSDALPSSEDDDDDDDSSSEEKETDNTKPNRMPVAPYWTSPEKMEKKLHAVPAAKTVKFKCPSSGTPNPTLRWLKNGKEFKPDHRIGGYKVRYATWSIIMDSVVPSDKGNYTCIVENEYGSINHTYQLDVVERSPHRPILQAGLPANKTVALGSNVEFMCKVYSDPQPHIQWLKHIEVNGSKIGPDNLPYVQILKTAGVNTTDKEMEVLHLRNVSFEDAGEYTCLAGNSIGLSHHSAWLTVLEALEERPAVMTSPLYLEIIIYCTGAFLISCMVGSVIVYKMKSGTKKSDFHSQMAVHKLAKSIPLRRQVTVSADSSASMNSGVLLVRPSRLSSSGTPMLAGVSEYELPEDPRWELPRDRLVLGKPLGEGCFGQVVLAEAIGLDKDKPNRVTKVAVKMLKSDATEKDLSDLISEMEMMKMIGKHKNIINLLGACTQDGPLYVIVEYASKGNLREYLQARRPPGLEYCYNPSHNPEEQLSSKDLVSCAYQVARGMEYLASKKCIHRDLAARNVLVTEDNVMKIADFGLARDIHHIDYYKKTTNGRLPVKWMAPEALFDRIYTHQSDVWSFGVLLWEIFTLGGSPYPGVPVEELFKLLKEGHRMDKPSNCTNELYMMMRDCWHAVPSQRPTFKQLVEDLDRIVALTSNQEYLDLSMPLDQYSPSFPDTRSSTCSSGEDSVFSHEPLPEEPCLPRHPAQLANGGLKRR
Ephrin type-A receptor 2 (Homo sapiens), sequence (P29317 whole entry): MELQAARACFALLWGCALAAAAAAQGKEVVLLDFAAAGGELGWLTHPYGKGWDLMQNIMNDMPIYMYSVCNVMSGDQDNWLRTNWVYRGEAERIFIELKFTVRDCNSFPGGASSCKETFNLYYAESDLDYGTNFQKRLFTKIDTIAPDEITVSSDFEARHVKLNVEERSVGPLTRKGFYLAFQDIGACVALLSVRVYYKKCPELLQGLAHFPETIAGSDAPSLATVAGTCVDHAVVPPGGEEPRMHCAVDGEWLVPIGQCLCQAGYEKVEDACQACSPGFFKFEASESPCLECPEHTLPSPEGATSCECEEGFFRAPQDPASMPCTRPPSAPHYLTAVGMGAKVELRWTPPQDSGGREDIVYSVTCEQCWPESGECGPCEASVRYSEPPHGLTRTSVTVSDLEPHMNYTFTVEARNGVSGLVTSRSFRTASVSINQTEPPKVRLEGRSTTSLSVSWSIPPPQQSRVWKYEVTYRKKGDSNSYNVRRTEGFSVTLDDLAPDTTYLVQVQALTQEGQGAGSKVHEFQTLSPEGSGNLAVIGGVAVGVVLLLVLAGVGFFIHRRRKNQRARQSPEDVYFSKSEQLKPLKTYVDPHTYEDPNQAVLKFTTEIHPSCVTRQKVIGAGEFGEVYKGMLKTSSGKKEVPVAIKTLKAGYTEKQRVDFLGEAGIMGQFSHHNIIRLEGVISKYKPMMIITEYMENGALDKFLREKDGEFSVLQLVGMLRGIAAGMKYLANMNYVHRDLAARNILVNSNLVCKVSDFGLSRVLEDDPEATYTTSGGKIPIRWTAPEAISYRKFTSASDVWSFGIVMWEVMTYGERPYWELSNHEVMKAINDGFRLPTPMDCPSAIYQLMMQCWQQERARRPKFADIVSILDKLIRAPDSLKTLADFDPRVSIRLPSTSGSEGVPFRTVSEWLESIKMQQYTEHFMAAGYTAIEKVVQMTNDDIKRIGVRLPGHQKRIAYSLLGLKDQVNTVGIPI
Inhibitor of nuclear factor kappa-B kinase subunit beta (Homo sapiens), sequence (O14920 whole entry): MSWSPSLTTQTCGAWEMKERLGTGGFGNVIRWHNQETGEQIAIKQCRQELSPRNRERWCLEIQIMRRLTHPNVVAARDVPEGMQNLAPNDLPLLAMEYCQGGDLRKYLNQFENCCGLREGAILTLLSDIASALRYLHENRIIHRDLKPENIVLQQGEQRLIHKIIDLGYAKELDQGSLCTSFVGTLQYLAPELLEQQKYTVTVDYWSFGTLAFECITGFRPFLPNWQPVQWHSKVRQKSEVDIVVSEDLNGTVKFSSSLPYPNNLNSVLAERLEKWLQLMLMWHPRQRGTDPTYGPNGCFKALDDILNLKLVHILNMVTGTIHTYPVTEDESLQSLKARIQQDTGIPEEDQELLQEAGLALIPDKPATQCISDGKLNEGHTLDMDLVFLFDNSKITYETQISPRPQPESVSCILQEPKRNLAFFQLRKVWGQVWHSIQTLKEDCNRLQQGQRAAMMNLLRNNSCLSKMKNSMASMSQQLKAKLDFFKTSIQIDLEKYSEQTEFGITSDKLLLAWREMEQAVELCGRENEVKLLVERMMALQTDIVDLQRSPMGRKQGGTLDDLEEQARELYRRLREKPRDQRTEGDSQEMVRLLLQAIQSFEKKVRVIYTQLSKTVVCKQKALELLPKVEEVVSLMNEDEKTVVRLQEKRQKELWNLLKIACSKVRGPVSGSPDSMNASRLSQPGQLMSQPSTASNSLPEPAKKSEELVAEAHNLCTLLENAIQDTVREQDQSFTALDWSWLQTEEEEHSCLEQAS
Mast/stem cell growth factor receptor Kit (Homo sapiens), sequence (P10721 whole entry): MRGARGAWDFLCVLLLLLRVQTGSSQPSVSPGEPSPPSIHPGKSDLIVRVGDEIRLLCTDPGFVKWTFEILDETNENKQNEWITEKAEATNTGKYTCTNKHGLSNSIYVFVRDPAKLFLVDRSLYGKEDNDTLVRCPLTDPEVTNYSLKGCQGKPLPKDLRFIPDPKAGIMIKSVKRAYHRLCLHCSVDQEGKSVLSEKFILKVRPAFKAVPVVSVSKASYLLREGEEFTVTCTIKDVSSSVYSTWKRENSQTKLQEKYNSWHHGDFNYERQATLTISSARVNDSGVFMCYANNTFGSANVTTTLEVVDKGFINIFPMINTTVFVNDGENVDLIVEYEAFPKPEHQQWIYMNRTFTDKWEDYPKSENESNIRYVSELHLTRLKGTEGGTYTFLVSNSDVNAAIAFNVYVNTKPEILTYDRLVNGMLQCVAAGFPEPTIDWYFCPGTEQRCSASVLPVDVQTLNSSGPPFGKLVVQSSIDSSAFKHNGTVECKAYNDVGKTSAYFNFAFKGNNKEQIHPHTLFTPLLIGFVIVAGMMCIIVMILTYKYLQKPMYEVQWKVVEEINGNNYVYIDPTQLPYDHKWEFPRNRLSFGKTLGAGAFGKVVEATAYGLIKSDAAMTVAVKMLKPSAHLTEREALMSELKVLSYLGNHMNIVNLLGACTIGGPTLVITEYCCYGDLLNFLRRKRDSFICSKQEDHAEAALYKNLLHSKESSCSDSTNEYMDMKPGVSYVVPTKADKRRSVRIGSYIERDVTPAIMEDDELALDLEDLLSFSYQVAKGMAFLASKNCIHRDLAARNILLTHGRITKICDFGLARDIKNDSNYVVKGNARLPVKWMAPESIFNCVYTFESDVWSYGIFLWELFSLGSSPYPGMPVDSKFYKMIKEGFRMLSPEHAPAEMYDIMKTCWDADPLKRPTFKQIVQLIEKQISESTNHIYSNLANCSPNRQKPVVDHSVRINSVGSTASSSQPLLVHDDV

Cc1ncc(NC(=O)c2cc(NC(=O)c3cccc(C(F)(F)F)c3)ccc2Cl)s1
Activity [1]: 1%
inhibition in vivo at 50 mg/kg [2]: 35%
Activity [3]: 118%
Activity [4]: 116%
Activity [5]: 109%
Activity [6]: 116%
IC50 [7]: 7 nM
Activity [8]: 95%
Activity [9]: 91%
Activity [10]: 107%
Activity [11]: 112%
clearance [12]: 13 mL/min/kg
Activity [13]: 57%
Activity [14]: 111%
Activity [15]: 114%
Activity [16]: 7%
Activity [17]: 9%
Activity [18]: 6%
Vd [19]: 1.1 L/kg
Activity [20]: 111%
Activity [21]: 10%
Activity [22]: 10%
Activity [23]: 108%
half-life [24]: 1.2 h
bioavailability [25]: 62%
Activity [26]: 112%
Activity [27]: 45%
Activity [28]: 5%
inhibition in vivo at 50 mg/kg [29]: 70%
Activity [30]: 0.05 µM

COc1cccc(C(=O)Nc2ccc(Cl)c(C(=O)Nc3cccnc3)c2)c1
IC50 [7]: 9 nM
Activity [30]: 0.94 µM

Cc1cccc(C(=O)Nc2ccc(Cl)c(C(=O)Nc3cccnc3)c2)c1
IC50 [7]: 10 nM
clearance [12]: 30 mL/min/kg
Vd [19]: 1.3 L/kg
half-life [24]: 0.8 h
bioavailability [25]: 28%
Activity [30]: 0.24 µM

Cc1ccc(C(=O)Nc2ccc(Cl)c(C(=O)Nc3cccnc3)c2)cc1C
IC50 [7]: 5 nM
Activity [30]: 0.15 µM

Cc1ccc(C(=O)Nc2cccc(C(F)(F)F)c2)cc1NC(=O)c1cccnc1
IC50 [7]: 32 nM
Activity [30]: 1.34 µM

Cc1cc(C)cc(C(=O)Nc2ccc(Cl)c(C(=O)Nc3cccnc3)c2)c1
IC50 [7]: 8 nM
Activity [30]: 0.05 µM

O=C(Nc1ccc(Cl)c(C(=O)Nc2cccnc2)c1)c1ccc(Cl)c(Cl)c1
IC50 [7]: 3 nM
Activity [30]: 0.09 µM

Cc1cc(C)cc(C(=O)Nc2ccc(Cl)c(C(=O)Nc3cnc(C)s3)c2)c1
inhibition in vivo at 50 mg/kg [2]: 60%
IC50 [7]: 6 nM
clearance [12]: 14 mL/min/kg
Vd [19]: 1.2 L/kg
half-life [24]: 1.3 h
bioavailability [25]: 27%
inhibition in vivo at 50 mg/kg [29]: 90%
Activity [30]: 0.06 µM

O=C(Nc1ccc(Cl)c(C(=O)Nc2cncs2)c1)c1cccc(C(F)(F)F)c1
IC50 [7]: 3 nM
clearance [12]: 58 mL/min/kg
Vd [19]: 4.2 L/kg
half-life [24]: 1.2 h
bioavailability [25]: 40%
Activity [30]: 0.27 µM

CC(C)c1ncc(NC(=O)c2cc(NC(=O)c3cccc(C(F)(F)F)c3)ccc2Cl)s1
IC50 [7]: 13 nM
clearance [12]: 37 mL/min/kg
Vd [19]: 2.2 L/kg
half-life [24]: 1 h
bioavailability [25]: 65%
Activity [30]: 0.15 µM

Cc1ccc(C(=O)Nc2cccc(C(F)(F)F)c2)cc1C(=O)Nc1cccnc1
IC50 [7]: 6900 nM

O=C(Nc1ccc(Cl)c(C(=O)Nc2cccnc2)c1)c1cccc(C(F)(F)F)c1
IC50 [7]: 16 nM
clearance [12]: 20 mL/min/kg
Vd [19]: 1.5 L/kg
half-life [24]: 1 h
bioavailability [25]: 76%
Activity [30]: 0.14 µM

O=C(Nc1ccc(Cl)c(C(=O)Nc2cccnc2)c1)c1cccc(F)c1
IC50 [7]: 25 nM
Activity [30]: 1.64 µM

Cc1cc(C)cc(C(=O)Nc2ccc(Cl)c(C(=O)Nc3cnc(C(C)C)s3)c2)c1
IC50 [7]: 31 nM
Activity [30]: 0.11 µM

O=C(Nc1ccc(Cl)c(C(=O)Nc2cccnc2)c1)c1cccc(Cl)c1
IC50 [7]: 10 nM
clearance [12]: 16 mL/min/kg
Vd [19]: 1.4 L/kg
half-life [24]: 1.1 h
bioavailability [25]: 33%
Activity [30]: 0.33 µM

Cc1ccc(NC(=O)c2cccc(C(F)(F)F)c2)cc1NC(=O)c1cccnc1
IC50 [7]: 11 nM
Activity [30]: 2.15 µM

CN(C)c1cccc(C(=O)Nc2ccc(Cl)c(C(=O)Nc3cccnc3)c2)c1
IC50 [7]: 16 nM
Activity [30]: 0.77 µM

Cc1cc(C)cc(C(=O)Nc2ccc(Cl)c(C(=O)Nc3cncs3)c2)c1
IC50 [7]: 3 nM
Activity [30]: 0.11 µM

O=C(Nc1ccc(Cl)c(C(=O)Nc2cnc(C3CC3)s2)c1)c1cccc(C(F)(F)F)c1
IC50 [7]: 140 nM
Activity [30]: 0.1 µM

Cc1ncc(NC(=O)c2cc(NC(=O)c3cc(F)cc(C(F)(F)F)c3)ccc2Cl)s1
inhibition in vivo at 50 mg/kg [2]: 100%
IC50 [7]: 7 nM
clearance [12]: 2 mL/min/kg
Vd [19]: 1.4 L/kg
half-life [24]: 7.3 h
bioavailability [25]: 31%
inhibition in vivo at 50 mg/kg [29]: 100%
Activity [30]: 0.11 µM

O=C(Nc1ccc(Cl)c(C(=O)Nc2cccnc2)c1)c1cccc(Br)c1
IC50 [7]: 14 nM
Activity [30]: 0.26 µM

CCN(CC)CCNC(=O)c1c(C)[nH]c(/C=C2\C(=O)Nc3ccc(F)cc32)c1C.O=C(O)C[C@H](O)C(=O)O [SUNITINIB MALATE]
Activity [30]: 0.09 µM

Cc1ncc(NC(=O)c2cc(NC(=O)c3cc(F)cc(Cl)c3)ccc2Cl)s1
IC50 [7]: 11 nM
Activity [30]: 0.13 µM

Cc1ccc(NC(=O)c2cccc(C(F)(F)F)c2)cc1C(=O)Nc1ccccc1
IC50 [7]: > 50000 nM
Activity [30]: >10 µM

Cc1ncc(NC(=O)c2cc(NC(=O)c3cccc(C(F)(F)F)c3)ccc2C)s1
IC50 [7]: 10 nM
Activity [30]: 0.11 µM

Cc1ccc(NC(=O)c2cccc(C(F)(F)F)c2)cc1C(=O)Nc1cccnc1
IC50 [7]: 37 nM
clearance [12]: 16 mL/min/kg
Vd [19]: 1 L/kg
half-life [24]: 1 h
bioavailability [25]: 40%
Activity [30]: 0.23 µM

O=C(Nc1ccc(Cl)c(C(=O)Nc2cncs2)c1)c1cccc(Cl)c1
IC50 [7]: 5 nM
clearance [12]: 54 mL/min/kg
Vd [19]: 1.8 L/kg
half-life [24]: 0.5 h
bioavailability [25]: 20%
Activity [30]: 0.52 µM

Cc1ncc(NC(=O)c2cc(NC(=O)c3cccc(Cl)c3)ccc2Cl)s1
IC50 [7]: 4 nM
clearance [12]: 12 mL/min/kg
Vd [19]: 0.9 L/kg
half-life [24]: 0.9 h
bioavailability [25]: 43%
Activity [30]: 0.18 µM

Cc1cc(C)cc(C(=O)Nc2ccc(C)c(C(=O)Nc3cnc(C)s3)c2)c1
IC50 [7]: 4 nM
Activity [30]: 0.1 µM

Cc1ncc(NC(=O)c2cc(NC(=O)c3cccc(Cl)c3)ccc2C)s1
IC50 [7]: 7 nM
Activity [30]: 0.32 µM

Cc1ccc(NC(=O)c2cccc(N(C)S(C)(=O)=O)c2)cc1NC(=O)c1ccc2ncccc2c1
IC50 [7]: 89 nM

O=C(Nc1ccc(Cl)c(C(=O)Nc2cccnc2)c1)c1cc(Cl)cc(Cl)c1
IC50 [7]: 3 nM
Activity [30]: 0.13 µM
